Test results reported in ChEMBL document CHEMBL1926589, “2-Anilinonicotinyl linked 2-aminobenzothiazoles and [1,2,4]triazolo[1,5-b] [1,2,4]benzothiadiazine conjugates as potential mitochondrial apoptotic inducers” (Bioorg Med Chem, 2011).
The source made the active and inactive calls. The rule behind the calls is not given here.

Assays:
HL-60 [1] = test: Induction of NO production in human HL60 cells at 1 uM after 24 hrs using DAF-2DA fluorescent dye based flow cytometric analysis; format: functional, cell-based
In short: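 HL-60 cells (1 x 10^5 per 1.5 mL) preloaded 30 min with 10 µM DAF-2-DA before treatment. After 24 h exposure, cells were washed and read by flow cytometry in FL-1 as NO-positive population. Mean ± SD of three independent experiments.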

HL-60 [2] = test: Induction of apoptosis in human HL60 cells assessed as caspase9 activation using LEHD-AMC as substrate at 1 uM after 24 hrs by fluorimetry relative to control; format: functional
In short: (§1)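 HL-60 cells (2 x 10^6) treated 24 h, washed and lysed. Caspase-3, -8 and -9 activities in lysates measured fluorometrically with a commercial caspase fluorescent assay kit. Two independent experiments, each in duplicate.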

HL-60 [3] = test: Induction of apoptosis in human HL60 cells assessed as decrease in size at 1 uM after 12 hrs by scanning electron microscopy; format: functional, cell-based
In short: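 HL-60 cells at 2 x 10^5/ml in 10% FCS medium exposed to 0.5 or 1 µM for 6–48 h; DMSO vehicle controls. Cells fixed in 2.5% glutaraldehyde in 0.1 M phosphate (pH 7.2) at 4 °C for 1 h, post-fixed in 1% OsO4 and ethanol-dehydrated. Critical-point dried, gold-coated, and imaged by SEM at 40 kV.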

HL-60 [4] = test: Induction of apoptosis in human HL60 cells assessed as DNA ladder formation at 10 uM after 24 hrs by agarose gel electrophoresis; format: functional, cell-based
In short: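 Cells treated 24 h, then 2 x 10^6 cells lysed (Triton X-100 buffer, pH 8.0) with RNase at 37 °C for 90 min and proteinase-K at 50 °C for 1 h. DNA phenol/chloroform-extracted and ethanol-precipitated, then run on 1.8% agarose at 50 V for 1.5 h in TAE. Ladders viewed under UV.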

HL-60 [5] = test: Inhibition of Bcl-2 expression in human HL60 cells at 1 uM after 24 hrs by Western blotting; format: functional, cell-based
In short: (§2)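 HL-60 cells treated 24 h and lysed in RIPA buffer on ice; protein measured by Bradford against a BSA standard. 50 µg resolved by SDS-PAGE and transferred to PVDF, blocked in 5% milk/TBST, then primary antibodies 1:1000 for 2 h and HRP secondary 1:1000 for 1 h. ECL detection with β-actin as loading control; bands quantified by densitometry.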

HL-60 [6] = test: Induction of apoptosis in human HL60 cells assessed as PARP cleavage at 1 uM after 24 hrs by Western blotting; format: functional, cell-based; in short: as §2
HL-60 [7] = test: Induction of apoptosis in human HL60 cells assessed as caspase8 activation using IETD-AFC as substrate at 1 uM after 24 hrs by fluorimetry relative to control; format: functional; in short: as §1
OVCAR-5 = test: Growth inhibition of human OVCAR5 cells at 10 uM by sulforhodamine B assay; format: functional; conditions: read-out: GI
In short: (§3)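 Single-dose 10 µM screen by sulforhodamine B assay, reported as percent inhibition of cell proliferation. Cells grown in medium with 10% heat-inactivated FBS at 37 °C, 5% CO2, and treated at about 70% confluence or in log phase. Compounds dissolved in DMSO; controls received vehicle (<0.5% v/v).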

CV-1 = test: Growth inhibition of african green monkey CV1 cells after 48 hrs by MTT assay; format: cell-based; conditions: Chlorocebus aethiops, CV-1, 48 h
HL-60 [8] = test: Cell cycle arrest in human HL60 cells assessed as accumulation at G2/M phase at 1 uM after 24 hrs using propidium iodide staining by flow cytometry; format: functional, cell-based
In short: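 HL-60 cells (1 x 10^5 per 1.5 mL) treated 24 h, then fixed in 70% cold ethanol at −20 °C overnight. RNase digestion (400 µg/ml) at 37 °C for 45 min, then propidium iodide (10 µg/ml) for 30 min. Flow cytometry on 10,000 events, FL2-A vs FL2-W, with doublet discrimination. Sub-G0 (hypodiploid) peak taken as apoptotic cells. Mean ± SD of three independent experiments.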

HL-60 [9] = test: Inhibition of NF-kappaB expression in human HL60 cells at 1 uM after 24 hrs by Western blotting; format: functional, cell-based; in short: as §2
[10] = Growth inhibition of human 502713 cells at 10 uM by sulforhodamine B assay; format: functional; conditions: read-out: GI; in short: as §3
SK-N-SH = test: Growth inhibition of human SK-N-SH cells at 10 uM by sulforhodamine B assay; format: functional; conditions: read-out: GI; in short: as §3
HL-60 [11] = test: Induction of apoptosis in human HL60 cells assessed as nuclear fragmentation at 1 uM after 24 hrs by DAPI staining-based fluorescence microscopy; format: functional, cell-based
In short: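 HL-60 or PC-3 cells treated at 1 µM for 24 h. Air-dried smears fixed in methanol at −20 °C for 20 min and stained with DAPI (1 µg/mL) for 20 min at room temperature in the dark. Mounted in 90% glycerol/PBS and examined by fluorescence microscopy for nuclear morphology.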

**Q.** Which Activity (HL-60 [1]) does the source give for `O=C(Nc1nc2ccc([N+](=O)[O-])cc2s1)c1cccnc1Nc1cc(F)c(F)c(F)c1` here?
**A.** inactive

**Q.** What about the “fold change (FC)” value (HL-60 [2]) of the same compound?
**A.** 2

**Q.** What about the Activity (HL-60 [3]) of the same compound?
**A.** Active

**Q.** And the Activity (HL-60 [4])?
**A.** Active

**Q.** What about the inhibition (HL-60 [5]) of the same compound?
**A.** inactive

**Q.** And the Activity (HL-60 [6])?
**A.** Active

**Q.** What about the “fold change (FC)” value (HL-60 [7]) of the same compound?
**A.** 2

**Q.** What about the inhibition of growth at 10 µM (OVCAR-5) of the same compound?
**A.** 52%

**Q.** What about the IC50 (CV-1) of the same compound?
**A.** > 100 µM

**Q.** And the Activity (HL-60 [8])?
**A.** inactive

**Q.** What about the inhibition (HL-60 [9]) of the same compound?
**A.** Active

**Q.** And the inhibition of growth at 10 µM [10]?
**A.** 80%

**Q.** And the inhibition of growth at 10 µM (SK-N-SH)?
**A.** 49%

**Q.** And the Activity (HL-60 [11])?
**A.** Active
